Measurements: ChEMBL document CHEMBL5143675, “Attenuating the Streptococcus pneumoniae Competence Regulon Using Urea-Bridged Cyclic Dominant-Negative Competence-Stimulating Peptide Analogs” (J Med Chem, 2022)
Each block holds one molecule with its values, some of them ahead of it. The source made the active and inactive calls. The rule behind the calls is not given here. *1 amine or outer side, *2 acyl side, *3 side chain or, on linkers, in order; H or OH if unused. Where a SMILES comes first, the peptide text is derived from it. Bridges are numbered along the chain shown (N, C = ends). [ ]: non-standard residue; d: D form. Orn = NCCC[C@H](N)C(=O)O; Dab = NCC[C@H](N)C(=O)O; Dap = NC[C@H](N)C(=O)O; CO = O=C([*:1])[*:2]

Columns and labels:
[1] = Stability of the compound in CD-1 mouse assessed as drug degradation at 50 ug, iv by IVIS spectrum in vivo imaging analysis; type: ADME, organism-based; conditions: dose 50 µg
Summary of the method: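 Seven-week-old CD-1 mice (cohorts of 4–5) given Cy7.5-labelled peptide (50 μg/mouse) by retro-orbital i.v. injection, anaesthetized with 3% isoflurane and imaged by IVIS SpectrumCT fluorescence imaging.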

[2] = Antagonist activity against Streptococcus pneumoniae D39-pcomX-lacZ strain expressing ComD1 receptor assessed as inhibition of ComD1 receptor activity by beta-galactosidase reporter gene assay
Summary of the method: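 Reporter strains (pcomX::lacZ) grown on THY agar with 5% horse serum and 4 μg/mL chloramphenicol at 37 °C, 5% CO2; overnight THY broth culture diluted (1:50 D39, 1:10 TIGR4) and grown to early exponential phase (OD600 0.30–0.35 D39; 0.20–0.25 TIGR4). Primary screen at 10,000 nM peptide; EC50/IC50 from dose-response over a concentration range, three independent experiments, 95% confidence interval.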

[3] = Antagonist activity against Streptococcus pneumoniae TIGR4-pcomX-lacZ strain expressing ComD2 receptor assessed as inhibition of ComD2 receptor activity by beta-galactosidase reporter gene assay
Summary of the method: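 TIGR4 pcomX::lacZ reporter grown on THY plates with 5% horse serum and 4 μg/mL chloramphenicol (8–9 h, 37 °C, 5% CO2). 2–3 colonies were grown overnight (15 h) in THY with chloramphenicol, diluted 1:10, and grown 3–4 h to OD600 0.20–0.25. Peptides were tested as competitive inhibitors against native CSP2. […] Three independent experiments.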

[4] = Toxicity in CD-1 mouse assessed as increase in body weight at 4 mg/kg, ip administered daily for 6 days; type: organism-based; conditions: in vivo, 144 h, time 6 day
Streptococcus pneumoniae [5] = experiment: Antagonist activity against CSP1-mediated pneumolysin release in Streptococcus pneumoniae D39 assessed as inhibition of autolytic release of pneumolysin at 46 to 368 nM in presence of CSP1 by Western blot analysis; conditions: filed as antagonist, dose 46-368 nM
Erythrocyte [6] = experiment: Hemolytic activity against sheep RBC assessed as hemolysis using compound treated Streptococcus pneumoniae TIGR4 cultured PLY supernatant at 46 to 368 nM incubated for 30 mins; type: toxicity, cell-based, Ovis aries; conditions: 0.5 h, 0.368 µM, dose 46-368 nM
Summary of the method: (§1)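 Supernatants: centrifuged, 0.22 μm filtered, concentrated 50x, serially two-fold diluted, 10 mM DTT for 15 min at room temperature. Then mixed with 2% sheep RBC for 30 min at 37 °C; A541 of cleared supernatant read. HU = highest dilution giving 50% lysis. Triplicate.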

[7] = Toxicity in CD-1 mouse assessed as appearance of lesions in lung at 4 mg/kg, ip administered daily for 6 days by H and E staining based assay; type: organism-based; conditions: in vivo, 144 h, time 6 day
[8] = Toxicity in CD-1 mouse assessed as appearance of lesions in spleen at 4 mg/kg, ip administered daily for 6 days by H and E staining based assay; type: organism-based; conditions: in vivo, 144 h, time 6 day
Streptococcus pneumoniae [9] = experiment: Antibacterial activity against erythromycin-resistant Streptococcus pneumoniae D39 infected in CD-1 mouse assessed as reduction in bacterial burden in mouse spleen at 4 mg/kg,iv measured after 48 hrs post infection; type: functional, organism-based
Summary of the method: (§2)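 Seven-week-old CD-1 mice, male and female, n=10 per cohort, inoculated intranasally with a 1:1 mix of D39-rplL-ErmR and TIGR4-rplL-KanR (2.5×10^6 CFU each). Treated retro-orbitally i.v. with 4 mg/kg or PBS vehicle at 2 and 24 hpi; euthanized at 48 hpi. Lung and spleen homogenates were plated on THY with erythromycin (250 ng/mL) for D39 or […] for TIGR4.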

[10] = Toxicity in CD-1 mouse assessed as appearance of lesions in kidney at 4 mg/kg, ip administered daily for 6 days by H and E staining based assay; type: organism-based; conditions: in vivo, 144 h, time 6 day
[11] = Toxicity in CD-1 mouse assessed as appearance of lesions in liver at 4 mg/kg, ip administered daily for 6 days by H and E staining based assay; type: organism-based; conditions: in vivo, 144 h, time 6 day
Erythrocyte [12] = experiment: Hemolytic activity against sheep RBC assessed as hemolysis using compound treated Streptococcus pneumoniae D39 cultured PLY supernatant at 46 to 368 nM incubated for 30 mins; type: toxicity, cell-based, Ovis aries; conditions: 0.5 h, 0.368 µM, dose 46-368 nM; summary of the method: as §1
Streptococcus pneumoniae [13] = experiment: Antibacterial activity against erythromycin-resistant Streptococcus pneumoniae D39 infected in CD-1 mouse assessed as reduction in bacterial burden in mouse lung at 4 mg/kg,iv measured after 48 hrs post infection; type: functional, organism-based; summary of the method: as §2
[14] = Toxicity in Streptococcus pneumoniae D39 infected CD-1 mouse model assessed as mortality at 4 mg/kg,iv measured after 120 hrs post infection; type: organism-based; conditions: in vivo
Summary of the method: (§3)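 Seven-week-old CD-1 mice, male and female, n=15 per cohort, isoflurane-anaesthetized, infected intranasally with D39 (4.5×10^6 CFU) or TIGR4 (1.07×10^6 CFU). Treated retro-orbitally i.v. with 4 mg/kg or PBS vehicle at 2 and 24 hpi; mortality monitored for 120 hpi.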

[15] = Toxicity in Streptococcus pneumoniae TIGR4 infected CD-1 mouse model assessed as mortality at 4 mg/kg,iv measured after 72 hrs post; type: organism-based; conditions: in vivo; summary of the method: as §3
[16] = Toxicity in CD-1 mouse assessed as appearance of lesions in heart at 4 mg/kg, ip administered daily for 6 days by H and E staining based assay; type: organism-based; conditions: in vivo, 144 h, time 6 day
[17] = Agonist activity against Streptococcus pneumoniae TIGR4-pcomX-lacZ strain expressing ComD2 receptor assessed as activation of ComD2 receptor activity by beta-galactosidase reporter gene assay
Summary of the method: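 Reporter strains (pcomX::lacZ) grown on THY agar with 5% horse serum and 4 μg/mL chloramphenicol at 37 °C, 5% CO2; overnight THY broth culture diluted (1:50 D39, 1:10 TIGR4) and grown to early exponential phase (OD600 0.30–0.35 D39; 0.20–0.25 TIGR4).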

Drug degradation [1]: 36 h
Molecule: CC[C@H](C)[C@H](NC(=O)[C@H](Cc1ccccc1)NC(=O)[C@H](CC(=O)O)NC(=O)[C@H](CCCNC(=N)N)NC(=O)[C@H](Cc1ccccc1)NC(=O)[C@H](Cc1ccccc1)NC(=O)[C@H](CCCCN)NC(=O)[C@H](CO)NC(=O)[C@H](CC(C)C)NC(=O)[C@H](CCCNC(=N)N)NC(=O)[C@H](CCSC)NC(=O)[C@H](CCC(=O)O)NC(=O)CCCCC[N+]1=C(/C=C/C2=CC(=C/C=C3\N(C)c4ccc5ccccc5c4C3(C)C)/CCC2)C(C)(C)c2ccc3ccccc3c21)C(=O)N[C@@H](CC(C)C)C(=O)N[C@@H](CCC(N)=O)C(=O)N[C@@H](CCCNC(=N)N)C(=O)N[C@@H](CCCCN)C(=O)N[C@@H](CCCCN)C(=O)O

IC50 [2]: 454 nM | EC50 [17]: 39.5 nM
Molecule: CC[C@H](C)[C@H](NC(=O)[C@H](Cc1ccccc1)NC(=O)[C@H](CCCCN)NC(=O)[C@H](CCCNC(=N)N)NC(=O)[C@H](Cc1ccccc1)NC(=O)[C@H](Cc1ccccc1)NC(=O)[C@H](CN)NC(=O)[C@H](CO)NC(=O)[C@H](CC(C)C)NC(=O)[C@H](CCCNC(=N)N)NC(=O)[C@H](CCSC)NC(=O)[C@H](C)N)C(=O)N[C@@H](CC(C)C)C(=O)N[C@@H](CCC(N)=O)C(=O)N[C@@H](CCCNC(=N)N)C(=O)N[C@@H](CCCCN)C(=O)N[C@@H](CCCCN)C(=O)O (H-AMRLS[Dap]FFRKFILQRKK-OH)

IC50 [3]: > 1000 nM | IC50 [2]: 339 nM
Molecule: CC[C@H](C)[C@H](NC(=O)[C@H](Cc1ccccc1)NC(=O)[C@H](CCCCN)NC(=O)[C@H](CCCNC(=N)N)NC(=O)[C@H](Cc1ccccc1)NC(=O)[C@H](Cc1ccccc1)NC(=O)[C@H](CCCN)NC(=O)[C@H](CO)NC(=O)[C@H](CC(C)C)NC(=O)[C@H](CCCNC(=N)N)NC(=O)[C@H](CCSC)NC(=O)[C@H](C)N)C(=O)N[C@@H](CC(C)C)C(=O)N[C@@H](CCC(N)=O)C(=O)N[C@@H](CCCNC(=N)N)C(=O)N[C@@H](CCCCN)C(=O)N[C@@H](CCCCN)C(=O)O (H-AMRLS[Orn]FFRKFILQRKK-OH)

IC50 [2]: 217 nM
Molecule: H-AMRLSKFFRKFILQRKK-OH

Further lines, the molecule ahead of its results:

Molecule: CC[C@H](C)[C@H](NC(=O)[C@H](Cc1ccccc1)NC(=O)[C@H](CC(=O)O)NC(=O)[C@H](CCCNC(=N)N)NC(=O)[C@H](Cc1ccccc1)NC(=O)[C@H](Cc1ccccc1)NC(=O)[C@H](CCCCN)NC(=O)[C@H](CO)NC(=O)[C@H](CC(C)C)NC(=O)[C@H](CCCNC(=N)N)NC(=O)[C@H](CCSC)NC(=O)[C@H](C)N)C(=O)N[C@@H](CC(C)C)C(=O)N[C@@H](CCC(N)=O)C(=O)N[C@@H](CCCNC(=N)N)C(=O)N[C@@H](CCCCN)C(=O)N[C@@H](CCCCN)C(=O)O
IC50 [2]: 85.7 nM

Molecule: CC[C@H](C)[C@H](NC(=O)[C@H](Cc1ccccc1)NC(=O)[C@H](CCCCN)NC(=O)[C@H](CCCNC(=N)N)NC(=O)[C@H](Cc1ccccc1)NC(=O)[C@H](Cc1ccccc1)NC(=O)[C@H](CCN)NC(=O)[C@H](CO)NC(=O)[C@H](CC(C)C)NC(=O)[C@H](CCCNC(=N)N)NC(=O)[C@H](CCSC)NC(=O)[C@H](C)N)C(=O)N[C@@H](CC(C)C)C(=O)N[C@@H](CCC(N)=O)C(=O)N[C@@H](CCCNC(=N)N)C(=O)N[C@@H](CCCCN)C(=O)N[C@@H](CCCCN)C(=O)O (H-AMRLS[Dab]FFRKFILQRKK-OH)
IC50 [3]: > 1000 nM | IC50 [2]: 784 nM

Molecule: CC[C@H](C)[C@H](NC(=O)[C@H](Cc1ccccc1)NC(=O)[C@@H]1CCNC(=O)NCC[C@H](NC(=O)[C@H](CO)NC(=O)[C@H](CC(C)C)NC(=O)[C@H](CCCNC(=N)N)NC(=O)[C@H](CCSC)NC(=O)[C@H](C)N)C(=O)N[C@@H](Cc2ccccc2)C(=O)N[C@@H](Cc2ccccc2)C(=O)N[C@@H](CCCNC(=N)N)C(=O)N1)C(=O)N[C@@H](CC(C)C)C(=O)N[C@@H](CCC(N)=O)C(=O)N[C@@H](CCCNC(=N)N)C(=O)N[C@@H](CCCCN)C(=O)N[C@@H](CCCCN)C(=O)O (H-AMRLS[Dab]FFR[Dab]FILQRKK-OH; linker 6-10 via CO)
Activity [4]: Non-Toxic | Activity (Streptococcus pneumoniae [5]): Active | Activity (Erythrocyte [6]): Toxic | Activity [7]: Non-Toxic | Activity [8]: Non-Toxic | Activity (Streptococcus pneumoniae [9]): Active | Activity [10]: Non-Toxic | Activity [11]: Non-Toxic | Activity (Erythrocyte [12]): Non-Toxic | Activity (Streptococcus pneumoniae [13]): Active | Activity [14]: Non-Toxic | mortality at 72 h [15]: 50% | Activity [16]: Non-Toxic

Molecule: H-EMRISRIILDFLFLRKK-OH
EC50 [17]: 50.7 nM
